Values after ≈ are worked out from the molar mass of the structure shown.
Assays:
Format in all cases: functional
[1] = system: Pseudomonas aeruginosa; experiment: Antibacterial activity against Pseudomonas aeruginosa MTCC 424 after 18 hrs; conditions: MTCC 424, 18 h
Summary of the method: (§1)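 Disc diffusion (Kirby–Bauer) on Mueller-Hinton agar inoculated with fresh bacteria at 1-5 × 10^4 cfu mL-1. Compounds were dissolved in DMF at a range of concentrations, and discs were placed in triplicate. Plates were incubated at 30 °C for 18 h. MIC was taken as the lowest concentration giving no visible bacterial growth on the plate.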

[2] = system: MOLT-4; experiment: Antitumor activity against MOLT4 cells; conditions: Homo sapiens; for TGI: read-out: Log TGI (converted)
[3] = system: RPMI-8226; experiment: Antitumor activity against RPMI-8226 cells; conditions: Homo sapiens; for TGI: read-out: Log TGI (converted)
[4] = system: NCI-H522; experiment: Antitumor activity against NCI-H522 cells; conditions: Homo sapiens
[5] = system: Staphylococcus epidermidis; experiment: Antibacterial activity against Staphylococcus epidermidis MTCC 435 after 18 hrs; conditions: MTCC 435, 18 h; summary of the method: as §1
[6] = system: HOP-92; experiment: Antitumor activity against HOP92 cells; conditions: Homo sapiens; for CC50: read-out: Log LC50 (the source's name) (converted); for TGI: read-out: Log TGI (converted)
[7] = system: UO-31; experiment: Antitumor activity against UO31 cells; conditions: Homo sapiens; for TGI: read-out: Log TGI (converted)
Summary of the method: (§2)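 Tested in the NCI 60-human-tumour-cell-line panel at five concentrations, in 10-fold dilutions from 10^-4 to 10^-8 M. Three parameters were taken from the dose-response data, each as log10 of the molar concentration: GI50 (50% net growth inhibition), TGI (total growth inhibition) and LC50 (50% net cell death).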

[8] = system: MDA-MB-231; experiment: Antitumor activity against MDA-MB-231 cells; conditions: Homo sapiens; for TGI: read-out: Log TGI (converted)
[9] = system: HCT-116; experiment: Antitumor activity against HCT116 cells; conditions: Homo sapiens; for TGI: read-out: Log TGI (converted)
[10] = system: IGROV-1; experiment: Antitumor activity against IGROV1 cells; conditions: Homo sapiens
[11] = system: SNB-19; experiment: Antitumor activity against SNB19 cells; conditions: Homo sapiens; for CC50: read-out: Log LC50 (the source's name) (converted); for TGI: read-out: Log TGI (converted); summary of the method: as §2
[12] = system: SK-OV-3; experiment: Antitumor activity against SKOV3 cells; conditions: Homo sapiens; for CC50: read-out: Log LC50 (the source's name) (converted); for TGI: read-out: Log TGI (converted); summary of the method: as §2
[13] = system: CAKI-1; experiment: Antitumor activity against CAKI1 cells; conditions: Homo sapiens; for TGI: read-out: Log TGI (converted)
[14] = system: Vibrio; experiment: Antibacterial activity against Vibrio species after 18 hrs; summary of the method: as §1
[15] = system: TK-10; experiment: Antitumor activity against TK10 cells; conditions: Homo sapiens; for TGI: read-out: Log TGI (converted); summary of the method: as §2
[16] = system: A498; experiment: Antitumor activity against A498 cells; conditions: Homo sapiens; for TGI: read-out: Log TGI (converted)
[17] = system: Bacillus subtilis; experiment: Antibacterial activity against Bacillus subtilis MTCC 441 after 18 hrs; conditions: MTCC 441, 18 h; summary of the method: as §1
[18] = system: DU-145; experiment: Antitumor activity against DU145 cells; conditions: Homo sapiens; for TGI: read-out: Log TGI (converted)
[19] = system: HCT-15; experiment: Antitumor activity against HCT15 cells; conditions: Homo sapiens; for TGI: read-out: Log TGI (converted)
[20] = Antitumor activity against MALME 3M cells; conditions: Homo sapiens; for CC50: read-out: Log LC50 (the source's name) (converted); for TGI: read-out: Log TGI (converted)
[21] = system: OVCAR-5; experiment: Antitumor activity against OVCAR5 cells; conditions: Homo sapiens; for CC50: read-out: Log LC50 (the source's name) (converted); for TGI: read-out: Log TGI (converted)
[22] = system: NCI/ADR-RES; experiment: Antitumor activity against NCI/ADR-RES cells; conditions: Homo sapiens; for TGI: read-out: Log TGI (converted)
[23] = system: NCI-H23; experiment: Antitumor activity against NCI-H23 cells; conditions: Homo sapiens; for TGI: read-out: Log TGI (converted)
[24] = system: SK-MEL-2; experiment: Antitumor activity against SK-MEL-2 cells; conditions: Homo sapiens; for TGI: read-out: Log TGI (converted)
[25] = read-out: Log LC50 (the source's name) (converted)

CC(=O)Nc1ccc(S(=O)(=O)NNC(=O)c2cccnc2Nc2ccc(Cl)cc2)cc1
MIC [1]: > 25 µg/mL
GI50 [2]: 50.1 µM
LC50 [2]: > 100 µM
TGI [2]: > 100 µM
GI50 [3]: 28.8 µM
LC50 [3]: > 100 µM
TGI [3]: > 100 µM
GI50 [4]: 6.46 µM
CC50 [4, 25]: > 100 µM
TGI ([4]; read-out: Log TGI (converted)): > 100 µM
MIC [5]: 22 µg/mL (≈ 47.8 µM)
GI50 [6]: > 100 µM
CC50 [6]: > 100 µM
TGI [6]: > 100 µM
GI50 [7]: 91.2 µM
LC50 (50% net cell death) [7]: > 100 µM
TGI [7]: > 100 µM
GI50 [8]: 41.7 µM
LC50 [8]: > 100 µM
TGI [8]: > 100 µM
GI50 [9]: 7.24 µM
LC50 [9]: > 100 µM
TGI [9]: > 100 µM
GI50 [10]: 27.5 µM
CC50 [10, 25]: > 100 µM
TGI ([10]; read-out: Log TGI (converted)): > 100 µM
GI50 [11]: 14.1 µM
CC50 [11]: > 100 µM
TGI [11]: > 100 µM
GI50 [12]: 57.5 µM
CC50 [12]: > 100 µM
TGI [12]: > 100 µM
GI50 [13]: 9.12 µM
LC50 [13]: > 100 µM
TGI [13]: > 100 µM
MIC [14]: 18 µg/mL (≈ 39.1 µM)
GI50 [15]: 25.1 µM
LC50 [15]: > 100 µM
TGI [15]: > 100 µM
GI50 [16]: 18.6 µM
LC50 [16]: > 100 µM
TGI [16]: > 100 µM
MIC [17]: 17 µg/mL (≈ 37 µM)
GI50 [18]: 34.7 µM
LC50 [18]: > 100 µM
TGI [18]: > 100 µM
GI50 [19]: 13.8 µM
LC50 [19]: > 100 µM
TGI [19]: > 100 µM
GI50 [20]: > 100 µM
CC50 [20]: > 100 µM
TGI [20]: > 100 µM

O=C(NNS(=O)(=O)c1ccc(Cl)cc1Cl)c1cccnc1Nc1ccc(Cl)cc1
GI50 [21]: 26.3 µM
CC50 [21]: > 100 µM
TGI [21]: 77.6 µM
MIC [1]: > 25 µg/mL
GI50 [2]: 19.5 µM
LC50 [2]: > 100 µM
TGI [2]: 57.5 µM
GI50 [3]: 17.8 µM
LC50 [3]: > 100 µM
TGI [3]: 53.7 µM
MIC [5]: 17 µg/mL (≈ 36 µM)
GI50 [6]: 14.8 µM
CC50 [6]: > 100 µM
TGI [6]: 40.7 µM
GI50 [7]: 37.2 µM
LC50 (50% net cell death) [7]: > 100 µM
TGI [7]: > 100 µM
GI50 [8]: 19.1 µM
LC50 [8]: > 100 µM
TGI [8]: 50.1 µM
GI50 [9]: 15.5 µM
LC50 [9]: 53.7 µM
TGI [9]: 28.8 µM
GI50 [11]: 26.9 µM
CC50 [11]: > 100 µM
TGI [11]: 100 µM
GI50 [12]: 17 µM
CC50 [12]: > 100 µM
TGI [12]: 52.5 µM
GI50 [13]: 20 µM
LC50 [13]: > 100 µM
TGI [13]: 58.9 µM
MIC [14]: 14 µg/mL (≈ 29.7 µM)
GI50 [15]: 28.8 µM
LC50 [15]: > 100 µM
TGI [15]: 85.1 µM
GI50 [16]: 25.1 µM
LC50 [16]: 91.2 µM
TGI [16]: 47.9 µM
MIC [17]: 15 µg/mL (≈ 31.8 µM)
GI50 [18]: 41.7 µM
LC50 [18]: > 100 µM
TGI [18]: > 100 µM
GI50 [19]: 33.1 µM
LC50 [19]: 100 µM
TGI [19]: > 100 µM
GI50 [22]: 23.4 µM
LC50 [22]: > 100 µM
TGI [22]: 75.9 µM
GI50 [20]: 34.7 µM
CC50 [20]: > 100 µM
TGI [20]: 34.7 µM
GI50 [23]: 17.4 µM
LC50 [23]: > 100 µM
TGI [23]: 42.7 µM
GI50 [24]: 18.6 µM
LC50 [24]: 97.7 µM
TGI [24]: 42.7 µM

O=C(NNS(=O)(=O)c1ccc(F)cc1)c1cccnc1Nc1ccc(Cl)cc1Cl
GI50 [21]: 52.5 µM
CC50 [21]: > 100 µM
TGI [21]: > 100 µM
MIC [1]: > 25 µg/mL
GI50 [2]: 22.9 µM
LC50 [2]: > 100 µM
TGI [2]: > 100 µM
MIC [5]: 21 µg/mL (≈ 46.1 µM)
GI50 [6]: 15.5 µM
CC50 [6]: 85.1 µM
TGI [6]: 36.3 µM
GI50 [8]: 28.8 µM
LC50 [8]: > 100 µM
TGI [8]: > 100 µM
GI50 [9]: 30.2 µM
LC50 [9]: > 100 µM
TGI [9]: > 100 µM
GI50 [11]: 29.5 µM
CC50 [11]: > 100 µM
TGI [11]: > 100 µM
GI50 [12]: 38 µM
CC50 [12]: > 100 µM
TGI [12]: > 100 µM
GI50 [13]: 30.9 µM
LC50 [13]: > 100 µM
TGI [13]: > 100 µM
MIC [14]: 20 µg/mL (≈ 43.9 µM)
GI50 [15]: 33.9 µM
LC50 [15]: > 100 µM
TGI [15]: > 100 µM
GI50 [16]: 17.4 µM
LC50 [16]: 77.6 µM
TGI [16]: 36.3 µM
MIC [17]: 9 µg/mL (≈ 19.8 µM)
GI50 [18]: 22.9 µM
LC50 [18]: > 100 µM
TGI [18]: 55 µM
GI50 [19]: 26.9 µM
LC50 [19]: > 100 µM
TGI [19]: > 83.2 µM
GI50 [22]: 39.8 µM
LC50 [22]: > 100 µM
TGI [22]: > 100 µM
GI50 [20]: 34.7 µM
CC50 [20]: > 100 µM
TGI [20]: > 100 µM
GI50 [23]: 36.3 µM
LC50 [23]: > 100 µM
TGI [23]: > 100 µM
GI50 [24]: 42.7 µM
LC50 [24]: > 100 µM
TGI [24]: > 100 µM
